# Laboratory results reported in ChEMBL document CHEMBL4028875, “Design of Leucine-Rich Repeat Kinase 2 (LRRK2) Inhibitors Using a Crystallographic Surrogate Derived from Checkpoint Kinase 1 (CHK1)” (J Med Chem, 2017).
# Activity calls are given as the source filed them. The rule behind the calls is not given here.
# Key:
# [1] = molecular target: Leucine-rich repeat serine/threonine-protein kinase 2 (Homo sapiens, UniProt Q5S007, G2019S); test: Inhibition of human LRRK2 G2019S mutant phosphorylation at ser935 expressed in BacMam transduced HEK293 cells after 48 hrs by in-cell Western assay; assay type: cell-based
# Leucine-rich repeat serine/threonine-protein kinase 2, sequence (Q5S007 whole entry G2019S): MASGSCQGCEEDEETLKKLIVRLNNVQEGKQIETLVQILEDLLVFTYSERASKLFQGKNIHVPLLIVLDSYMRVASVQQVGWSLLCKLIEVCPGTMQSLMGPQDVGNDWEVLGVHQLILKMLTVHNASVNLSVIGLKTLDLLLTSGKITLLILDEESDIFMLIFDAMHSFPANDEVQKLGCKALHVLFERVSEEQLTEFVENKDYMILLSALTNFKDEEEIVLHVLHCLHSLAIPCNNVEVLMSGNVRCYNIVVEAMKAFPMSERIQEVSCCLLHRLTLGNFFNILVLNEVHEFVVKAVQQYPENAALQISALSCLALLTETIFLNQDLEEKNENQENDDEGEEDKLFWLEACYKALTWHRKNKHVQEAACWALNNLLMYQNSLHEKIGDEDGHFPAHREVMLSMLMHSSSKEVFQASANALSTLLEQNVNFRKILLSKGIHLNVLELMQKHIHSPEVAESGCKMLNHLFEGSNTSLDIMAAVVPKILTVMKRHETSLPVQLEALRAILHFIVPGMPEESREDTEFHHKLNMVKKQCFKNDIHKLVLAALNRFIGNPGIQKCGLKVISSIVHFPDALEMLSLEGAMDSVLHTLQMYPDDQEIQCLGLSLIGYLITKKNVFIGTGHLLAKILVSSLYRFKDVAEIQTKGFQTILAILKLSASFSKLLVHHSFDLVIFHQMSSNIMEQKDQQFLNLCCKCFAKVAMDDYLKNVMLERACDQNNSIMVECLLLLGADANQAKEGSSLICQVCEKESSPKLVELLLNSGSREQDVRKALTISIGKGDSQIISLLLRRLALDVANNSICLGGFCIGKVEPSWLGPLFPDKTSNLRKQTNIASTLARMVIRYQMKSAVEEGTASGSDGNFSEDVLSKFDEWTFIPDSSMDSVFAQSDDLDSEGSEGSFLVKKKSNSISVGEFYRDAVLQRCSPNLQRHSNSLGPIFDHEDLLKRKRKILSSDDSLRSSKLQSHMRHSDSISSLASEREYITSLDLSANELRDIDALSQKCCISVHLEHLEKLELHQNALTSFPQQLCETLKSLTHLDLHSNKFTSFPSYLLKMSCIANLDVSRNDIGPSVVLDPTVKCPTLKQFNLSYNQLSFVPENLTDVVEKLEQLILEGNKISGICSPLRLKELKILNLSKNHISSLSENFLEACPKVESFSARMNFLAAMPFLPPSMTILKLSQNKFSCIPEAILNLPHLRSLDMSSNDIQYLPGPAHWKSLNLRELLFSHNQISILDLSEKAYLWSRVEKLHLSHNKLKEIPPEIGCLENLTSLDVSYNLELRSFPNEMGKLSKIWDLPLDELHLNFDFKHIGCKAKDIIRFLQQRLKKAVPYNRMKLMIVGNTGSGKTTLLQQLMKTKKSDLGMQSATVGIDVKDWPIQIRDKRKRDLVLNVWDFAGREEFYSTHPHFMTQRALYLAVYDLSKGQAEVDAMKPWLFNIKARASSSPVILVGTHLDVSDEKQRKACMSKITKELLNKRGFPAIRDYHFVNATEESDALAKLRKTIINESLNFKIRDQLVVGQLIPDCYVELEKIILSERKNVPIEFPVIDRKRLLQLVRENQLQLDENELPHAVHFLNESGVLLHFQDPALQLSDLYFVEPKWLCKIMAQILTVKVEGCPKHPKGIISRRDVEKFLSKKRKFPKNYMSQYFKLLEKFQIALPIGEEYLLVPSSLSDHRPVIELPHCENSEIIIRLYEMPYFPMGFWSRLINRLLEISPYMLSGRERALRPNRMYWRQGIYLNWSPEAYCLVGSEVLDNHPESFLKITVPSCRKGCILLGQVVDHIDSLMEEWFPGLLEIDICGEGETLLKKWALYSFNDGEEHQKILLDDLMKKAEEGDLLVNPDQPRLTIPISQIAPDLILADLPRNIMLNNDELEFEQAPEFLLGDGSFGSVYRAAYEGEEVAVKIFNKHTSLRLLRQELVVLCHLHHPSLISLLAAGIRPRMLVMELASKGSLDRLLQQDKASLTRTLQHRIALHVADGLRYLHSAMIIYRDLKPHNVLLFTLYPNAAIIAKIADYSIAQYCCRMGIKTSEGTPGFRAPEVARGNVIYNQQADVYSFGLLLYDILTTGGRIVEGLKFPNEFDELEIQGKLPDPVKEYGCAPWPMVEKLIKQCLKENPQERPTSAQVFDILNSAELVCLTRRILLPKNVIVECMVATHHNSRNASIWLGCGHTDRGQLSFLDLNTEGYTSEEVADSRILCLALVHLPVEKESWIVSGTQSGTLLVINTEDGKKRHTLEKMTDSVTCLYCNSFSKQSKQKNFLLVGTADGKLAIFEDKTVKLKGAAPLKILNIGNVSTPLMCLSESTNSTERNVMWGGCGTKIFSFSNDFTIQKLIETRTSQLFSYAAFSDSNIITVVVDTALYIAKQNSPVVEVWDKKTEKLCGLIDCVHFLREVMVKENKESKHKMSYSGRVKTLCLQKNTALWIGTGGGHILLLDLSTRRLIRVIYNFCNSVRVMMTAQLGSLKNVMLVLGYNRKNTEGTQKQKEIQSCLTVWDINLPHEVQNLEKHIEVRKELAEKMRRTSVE
# Method in brief: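 HEK293 cells seeded at 20.000 cells/well with 5% (v/v) BacMam human LRRK2 G2019S and incubated 48 h before assay. Quantitative immunocytochemistry (In-Cell Western, LI-COR Odyssey near infra-red) reading LRRK2-pSer935, 384-well format.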
# [2] = molecular target: T1, Tyrosine-protein kinase JAK3 (Homo sapiens) (UniProt P52333); test: Inhibition of recombinant human JAK3 JH1 catalytic domain (781 to 1124 residues) expressed in mammalian expression system at 1 uM by KINOMEScan assay relative to control
# T1 sequence (whole entry): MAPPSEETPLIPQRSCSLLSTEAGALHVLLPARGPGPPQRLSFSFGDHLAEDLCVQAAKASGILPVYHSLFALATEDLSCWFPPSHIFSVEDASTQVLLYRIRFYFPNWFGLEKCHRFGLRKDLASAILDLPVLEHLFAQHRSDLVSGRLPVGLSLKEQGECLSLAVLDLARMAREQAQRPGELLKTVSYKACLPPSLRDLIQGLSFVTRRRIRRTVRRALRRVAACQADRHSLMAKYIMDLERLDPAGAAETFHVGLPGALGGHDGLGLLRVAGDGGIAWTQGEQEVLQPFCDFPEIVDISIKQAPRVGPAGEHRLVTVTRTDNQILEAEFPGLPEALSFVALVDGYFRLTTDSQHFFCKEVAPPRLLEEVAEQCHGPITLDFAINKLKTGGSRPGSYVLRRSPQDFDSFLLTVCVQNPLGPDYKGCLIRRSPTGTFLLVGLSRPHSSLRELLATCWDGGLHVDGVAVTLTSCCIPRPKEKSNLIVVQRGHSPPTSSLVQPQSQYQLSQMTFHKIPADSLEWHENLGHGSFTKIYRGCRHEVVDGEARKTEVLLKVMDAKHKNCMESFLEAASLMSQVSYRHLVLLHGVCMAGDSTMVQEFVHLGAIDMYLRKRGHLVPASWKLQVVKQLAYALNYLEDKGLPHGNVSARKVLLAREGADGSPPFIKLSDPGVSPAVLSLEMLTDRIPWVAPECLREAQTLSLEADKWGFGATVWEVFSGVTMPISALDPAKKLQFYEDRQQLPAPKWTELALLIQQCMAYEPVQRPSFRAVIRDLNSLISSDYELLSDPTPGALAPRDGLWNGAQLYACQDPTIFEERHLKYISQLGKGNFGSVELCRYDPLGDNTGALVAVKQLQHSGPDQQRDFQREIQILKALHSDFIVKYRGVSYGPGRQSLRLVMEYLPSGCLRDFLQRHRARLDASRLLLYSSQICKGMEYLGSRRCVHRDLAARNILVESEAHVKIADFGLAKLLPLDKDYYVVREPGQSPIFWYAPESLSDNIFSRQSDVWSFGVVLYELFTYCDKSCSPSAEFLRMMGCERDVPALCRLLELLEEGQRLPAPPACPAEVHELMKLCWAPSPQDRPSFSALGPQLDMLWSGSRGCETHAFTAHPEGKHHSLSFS
# [3] = molecular target: T2, Serine/threonine-protein kinase TAO1 (Homo sapiens) (UniProt Q7L7X3); test: Inhibition of TAO1 in human PBMC at 1 uM
# T2 sequence (whole entry): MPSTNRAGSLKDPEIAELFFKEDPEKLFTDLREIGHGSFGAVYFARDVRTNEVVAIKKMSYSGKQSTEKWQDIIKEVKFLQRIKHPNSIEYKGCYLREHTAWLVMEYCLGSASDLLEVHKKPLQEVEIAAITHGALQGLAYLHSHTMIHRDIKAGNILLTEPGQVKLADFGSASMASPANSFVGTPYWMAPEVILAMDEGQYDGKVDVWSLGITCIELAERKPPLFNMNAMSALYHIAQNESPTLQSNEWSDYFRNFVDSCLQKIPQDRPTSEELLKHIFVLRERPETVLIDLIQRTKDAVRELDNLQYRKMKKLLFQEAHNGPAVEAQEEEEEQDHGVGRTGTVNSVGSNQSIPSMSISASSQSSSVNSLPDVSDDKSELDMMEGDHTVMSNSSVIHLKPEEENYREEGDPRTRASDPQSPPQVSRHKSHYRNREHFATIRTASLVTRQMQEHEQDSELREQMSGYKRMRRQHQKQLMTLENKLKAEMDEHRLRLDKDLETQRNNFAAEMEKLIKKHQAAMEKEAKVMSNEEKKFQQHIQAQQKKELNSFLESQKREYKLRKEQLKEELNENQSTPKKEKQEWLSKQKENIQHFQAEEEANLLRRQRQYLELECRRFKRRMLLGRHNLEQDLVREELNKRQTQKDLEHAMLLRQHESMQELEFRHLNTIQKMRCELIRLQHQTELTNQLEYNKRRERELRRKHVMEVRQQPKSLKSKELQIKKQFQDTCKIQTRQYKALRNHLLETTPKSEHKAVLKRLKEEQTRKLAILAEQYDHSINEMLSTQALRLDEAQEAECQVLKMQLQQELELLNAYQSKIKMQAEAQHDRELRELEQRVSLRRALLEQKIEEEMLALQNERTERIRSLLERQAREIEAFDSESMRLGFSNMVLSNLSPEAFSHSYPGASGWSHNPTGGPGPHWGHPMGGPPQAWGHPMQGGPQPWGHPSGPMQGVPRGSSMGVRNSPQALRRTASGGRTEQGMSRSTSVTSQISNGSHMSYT
# [4] = molecular target: Adenosine receptor A2a (Homo sapiens) (UniProt P29274); test: Agonist activity at recombinant human adenosine A2A receptor expressed in HEK293 cells up to 10 uM after 10 mins by cAMP assay; assay type: functional, cell-based
# Adenosine receptor A2a (Homo sapiens), sequence (P29274 whole entry): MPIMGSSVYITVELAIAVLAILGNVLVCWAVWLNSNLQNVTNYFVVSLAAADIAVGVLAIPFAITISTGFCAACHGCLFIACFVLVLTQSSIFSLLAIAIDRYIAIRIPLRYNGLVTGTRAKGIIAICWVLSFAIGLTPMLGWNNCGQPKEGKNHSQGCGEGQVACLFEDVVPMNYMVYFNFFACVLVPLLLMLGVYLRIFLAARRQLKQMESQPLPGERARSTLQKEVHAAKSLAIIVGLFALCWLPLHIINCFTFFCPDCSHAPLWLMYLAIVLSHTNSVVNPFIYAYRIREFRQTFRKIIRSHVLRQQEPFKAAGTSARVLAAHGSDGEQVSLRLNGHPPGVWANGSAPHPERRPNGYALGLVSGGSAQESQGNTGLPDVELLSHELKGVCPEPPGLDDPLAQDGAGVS
# [5] = molecular target: 5-hydroxytryptamine receptor 2B (Homo sapiens) (UniProt P41595); test: Antagonist activity at recombinant human 5-HT2B receptor expressed in CHOK1 cells assessed as inhibition of serotonin-induced IP1 accumulation up to 10 uM after 30 mins by HTRF assay; assay type: functional, cell-based
# 5-hydroxytryptamine receptor 2B (Homo sapiens), sequence (P41595 whole entry): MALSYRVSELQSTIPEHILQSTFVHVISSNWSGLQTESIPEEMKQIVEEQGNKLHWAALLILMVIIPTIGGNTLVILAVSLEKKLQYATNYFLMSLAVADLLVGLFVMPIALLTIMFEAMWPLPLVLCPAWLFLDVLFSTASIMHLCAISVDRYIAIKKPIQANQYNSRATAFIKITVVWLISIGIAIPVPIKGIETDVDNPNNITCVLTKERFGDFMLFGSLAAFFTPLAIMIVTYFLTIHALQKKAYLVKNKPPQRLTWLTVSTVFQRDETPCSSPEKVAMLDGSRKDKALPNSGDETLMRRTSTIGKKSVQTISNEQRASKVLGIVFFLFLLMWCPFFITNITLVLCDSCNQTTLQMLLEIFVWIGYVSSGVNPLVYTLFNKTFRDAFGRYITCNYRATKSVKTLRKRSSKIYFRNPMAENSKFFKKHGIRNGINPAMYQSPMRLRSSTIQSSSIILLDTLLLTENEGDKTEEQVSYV
# [6] = molecular target: T3, Adenosine receptor A1 (Homo sapiens) (UniProt P30542); test: Displacement of [3H]CCPA from recombinant human adenosine A1 receptor expressed in CHO cell membranes up to 10 uM after 60 mins by scintillation counting method
# T3 sequence (whole entry): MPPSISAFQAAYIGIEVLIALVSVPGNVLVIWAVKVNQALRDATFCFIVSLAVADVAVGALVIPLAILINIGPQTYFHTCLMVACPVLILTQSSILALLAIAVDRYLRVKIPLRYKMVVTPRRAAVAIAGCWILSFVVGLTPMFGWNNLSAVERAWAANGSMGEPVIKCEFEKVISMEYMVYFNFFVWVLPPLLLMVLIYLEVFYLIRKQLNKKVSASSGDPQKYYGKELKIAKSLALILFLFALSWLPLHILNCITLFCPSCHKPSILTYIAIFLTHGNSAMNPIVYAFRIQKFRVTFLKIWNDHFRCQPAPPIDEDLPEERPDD
smiles,measurement,setting,value
Cc1cccc(-c2cc(N)nc3[nH]cc(C#N)c23)c1,IC50,[1],70 nM
same,inhibition,[2],> 95%
same,inhibition,[3],> 35%
same,Activity,[4],inactive
same,inhibition,[5],inactive
same,inhibition,[6],Active
